{"source": "paper PMC10925246", "about": "(bioRxiv, 2024)", "key": {"[1]": {"test": "Solubility of synthetic loop peptides in solvents", "type": "physicochemical", "conditions": "lyophilized synthetic peptide, acetylated and amidated", "method_in_brief": "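Synthetic outer-loop peptides were N-acetylated and C-amidated, ≥95% HPLC purity, and stored lyophilized at −80°C. Each was […] as required before competition binding at 0–250 µM.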"}, "FeoB": {"system": "FeoB", "type": "binding, P. aeruginosa PAO1", "conditions": "overnight 4°C, 0.15 M NaCl; eluted with 0.5 and 1 M KCl, not 0.3 M KCl; n = 3 experiments", "method_in_brief": "(§1)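 Cys-extended test peptide (2 mg) was coupled to SulfoLink resin in 50 mM Tris pH 8.5, 5 mM EDTA, 3 h room temperature. His-tagged transporter was Ni-Sepharose purified (4 h, 4°C; imidazole elution) and applied to the column; the flowthrough was collected. Columns were washed with 10 mM HEPES, 0.05% dodecyl-maltoside, 0.15 M KCl, then step-eluted with 0.3, 0.5, 1.0 M KCl. Unboiled fractions went to 4–20% SDS-PAGE and anti-His (1 µg/ml, overnight 4°C) western with IRDye secondary.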"}, "PotH": {"target": "T1, PotH (Escherichia coli, UniProt P31135)", "T1 sequence (P31135 1-317)": "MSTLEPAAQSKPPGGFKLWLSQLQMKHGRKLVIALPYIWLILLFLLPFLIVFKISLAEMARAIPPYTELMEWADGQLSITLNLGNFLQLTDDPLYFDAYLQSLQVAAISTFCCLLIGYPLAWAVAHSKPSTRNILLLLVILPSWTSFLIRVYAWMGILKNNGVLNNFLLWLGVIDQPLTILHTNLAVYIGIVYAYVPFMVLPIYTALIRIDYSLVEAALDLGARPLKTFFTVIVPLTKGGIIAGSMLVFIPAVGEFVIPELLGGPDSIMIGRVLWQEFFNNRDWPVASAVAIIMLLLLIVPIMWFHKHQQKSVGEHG", "type": "binding, E. coli", "conditions": "overnight 4°C, 0.15 M NaCl; eluted with 0.5 and 1 M KCl, not 0.3 M KCl; n = 3 experiments", "method_in_brief": "as §1"}, "thrombin": {"target": "thrombin (Homo sapiens, UniProt P00734)", "test": "N-104 affinity column screen of human tears, thrombin western blot", "type": "binding", "conditions": "pooled human basal tears, 5 hours 4°C, KCl elution, anti-thrombin western blot", "method_in_brief": "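Basal tears were collected 5 min on Schirmer strips after 0.5% proparacaine, eluted at 4°C in phosphate-buffered saline and pooled (170 µl). The pool was diluted fivefold with protease inhibitors, agarose-precleared, and split by protein between test-peptide and control-peptide columns for 5 h at 4°C. Elution was 0.3/0.5/1.0 M KCl; the 0.5 M eluate went to MS (human UniProt search). Unboiled fractions: 4–20% SDS-PAGE, polyclonal anti-thrombin 1 µg/ml overnight 4°C, LI-COR detection.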"}, "P. aeruginosa PA14 [2]": {"system": "P. aeruginosa PA14", "type": "cell-based, Pseudomonas aeruginosa", "conditions": "for minimum inhibitory concentration (MIC): PA14, CFU assay"}, "P. aeruginosa PA14 [3]": {"system": "P. aeruginosa PA14", "test": "Polyamine toxicity for PA14", "type": "cell-based, Pseudomonas aeruginosa", "conditions": "10^6 cfu/ml PA14, 30 mOsm/l, alamarBlue; n = 3 experiments"}, "[4]": {"system": "^14C-spermidine uptake by PA14", "test": "Polyamine transport assay", "type": "cell-based, Pseudomonas aeruginosa", "conditions": "10 and 25 µM, 45 min 35°C pretreatment, n = 3 experiments", "method_in_brief": "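PA14 (0.8×10^8 cfu in 100 µl dilute phosphate saline) was pre-incubated 45 min at 35°C with or without 10 or 25 µM test peptide. Cells were then given 1 µl of 10 mM [1,4-14C]spermidine stock (0.1 mCi/ml) for 15 min at 35°C. Pellets were washed four times with phosphate-buffered saline and counted by liquid scintillation, last wash also counted. Molecules per cell were estimated from a spermidine standard curve.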"}, "[5]": {"system": "PA14 pathogenesis in C. elegans N2", "test": "C. elegans - PA14 liquid infection", "type": "in vivo, Caenorhabditis elegans", "conditions": "SYTOX Orange uptake of dead worms", "method_in_brief": "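Young adult worms (raised from L1 on NGM with E. coli OP50 at room temperature, washed off in M9, pelleted 1200×g 2 min) were placed ~50 per well in 150 µl 90% M9/10% LB. They were incubated aerobically with an equal volume of PA14, feoB/potH/yaiW transposon mutants, or OP50, diluted to 10^7 cfu/ml and pre-treated with 50 µM test peptide for 5 h at 35°C. After 3 days, equal volume 6 µM SYTOX Orange was added; imaged next day, transmitted and 535/610 nm fluorescence.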"}, "P. aeruginosa PA14 [6]": {"system": "P. aeruginosa PA14", "test": "N-104 resistance assay over 30 generations", "type": "cell-based, Pseudomonas aeruginosa", "conditions": "through 30 generations, sub-MIC and MIC exposure; n = 2 experiments"}, "[7]": {"system": "PA14 feoB, potH and yaiW transposon mutants", "test": "CFU killing assay of PA14 transposon mutants", "type": "cell-based, Pseudomonas aeruginosa", "conditions": "10^6 cfu/ml, 30 mOsm/l; n = 3 experiments", "method_in_brief": "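Suspensions were exposed to test peptide or left untreated ~8 h at 35°C. 2 µl were spotted on LB agar, with or without selective antibiotic, incubated overnight at 37°C and imaged; n = 3 experiments.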"}}, "note": "Ends that are not written are not given here.", "data": [{"compound": "Ac-INIGGALQP-NH2 [FeoB outer loop 1 synthetic peptide]", "values": [{"measurement": "solubility in water and organic solvents", "setting": "[1]", "value": "not water, DMSO, methanol, isopropanol nor acetonitrile soluble"}, {"measurement": "solvent in which the peptide dissolved", "setting": "[1]", "value": "formic or acetic acid"}]}, {"compound": "EDASSDSTGADPAQEAGTSKPNEE-NH2 [C-95]", "values": [{"measurement": "binding of His tagged FeoB to column immobilized peptide", "setting": "FeoB", "value": "Neither bound"}, {"measurement": "binding of His tagged PotH to column immobilized peptide", "setting": "PotH", "value": "Neither bound"}, {"measurement": "capture of thrombin from human tears by column immobilized peptide", "setting": "thrombin", "value": "None bound"}]}, {"compound": "Ac-GAFFGQGGA-NH2 [FeoB outer loop 3 synthetic peptide]", "values": [{"measurement": "solubility in water and organic solvents", "setting": "[1]", "value": "not water, DMSO, methanol, isopropanol nor acetonitrile soluble"}, {"measurement": "solvent in which the peptide dissolved", "setting": "[1]", "value": "ammonia water and acetic acid"}]}, {"compound": "NCCCCNCCCN", "note": "[spermidine]", "values": [{"measurement": "effect of exogenous polyamine on N-104 bactericidal activity", "setting": "P. aeruginosa PA14 [2]; PA14, 5 µM N-104 plus polyamine at or below 100 µM, n = 3 experiments", "value": "inhibited N-104 bactericidal activity in a concentration-dependent manner"}, {"measurement": "concentrations toxic for PA14", "setting": "P. aeruginosa PA14 [3]", "value": "greater than 100 µM"}]}, {"compound": "Ac-AKAGKGMHGGVPGG-NH2 [N-80/C-25]", "values": [{"measurement": "effect on ^14C-spermidine uptake", "setting": "[4]", "value": "almost similar inhibitory effect"}]}, {"compound": "Ac-AQKLLKKFSLLKPWA [N-104]", "values": [{"measurement": "dependence of PA14 killing efficacy on osmolarity", "setting": "P. aeruginosa PA14 [2]; two osmolalities (30 and 300 mOsm/l)", "value": "efficacy diminishes as osmolarity increases"}, {"measurement": "effect of peptide alone on C. elegans", "setting": "[5]", "value": "no apparent effect"}, {"measurement": "development of resistance of PA14", "setting": "P. aeruginosa PA14 [6]", "value": "No stable resistance"}, {"measurement": "killing of PA14 transposon mutant lacking YaiW", "setting": "[7]", "value": "partially resistant"}, {"measurement": "binding of His tagged FeoB to column immobilized peptide", "setting": "FeoB", "value": "high affinity ligation"}, {"measurement": "binding of His tagged PotH to column immobilized peptide", "setting": "PotH", "value": "high affinity ligation"}, {"measurement": "capture of thrombin from human tears by column immobilized peptide", "setting": "thrombin", "value": "binds"}]}, {"compound": "Ac-AQKLLKKFSSLKPWA [N-104:L114S]", "values": [{"measurement": "minimum inhibitory concentration (MIC)", "setting": "P. aeruginosa PA14 [2]", "value": 2, "unit": "µM"}]}, {"compound": "Ac-AQKLLKKFSLSKPWA [N-104:L115S]", "values": [{"measurement": "minimum inhibitory concentration (MIC)", "setting": "P. aeruginosa PA14 [2]", "value": 2, "unit": "µM"}]}]}
